This is an account of results in ChEMBL document CHEMBL1268974, “Synthesis and antitumour activity of glycyrrhetinic acid derivatives” (Bioorg Med Chem, 2010).

The structures appear in SMILES notation. Activity calls are given as the source filed them. The calls are words filed in the database; no cut-off is given here.

The test system of assay [1] is A549. The assay is described as follows: Induction of apoptosis in human A549 cells at IC90 concentration after 24 to 48 hrs using acridine orange/ethidium bromide dye by fluorescence microscopic analysis. Type of assay: functional, cell-based. In short, it runs like this:
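About 500,000 cells were seeded in flasks and grown for 24 h, then the medium was replaced with compound-containing medium. After 24–48 h, floating cells in the supernatant were pelleted, washed and resuspended in PBS, mixed with acridine orange/ethidium bromide and examined by fluorescence microscopy. Green nuclear fluorescence was scored as apoptotic and red nuclei as necrotic.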

The test system of assay [2] is A549. Nature of the assay: Cytotoxicity against human A549 cells after 96 hrs by SRB assay. In kind it is functional, cell-based. The following applies: Homo sapiens, A549, 96 h.
The next assay concerns HCT-116. The assay is described as follows: Cytotoxicity against human HCT116 cells after 96 hrs by SRB assay. In kind it is functional, cell-based. The note with it: HCT-116, 96 h.
The next assay relates to SW-1736. Nature of the assay: Cytotoxicity against human SW1736 cells after 96 hrs by SRB assay. Type of assay: functional, cell-based. The following applies: Homo sapiens, SW-1736, 96 h.
A further assay deals with A2780. Nature of the assay: Cytotoxicity against human A2780 cells after 96 hrs by SRB assay. In kind it is functional, cell-based. The note with it: Homo sapiens, A2780, 96 h. In general terms: In SRB staining, fixed cells bind dye roughly in proportion to their protein.
The nature of assay [3]: Cytotoxicity against human Lipo cells after 96 hrs by SRB assay. In kind it is functional, cell-based. The note with it: Homo sapiens, Lipo, 96 h.
Assay [4] is described as follows: Cytotoxicity against human 518A2 cells after 96 hrs by SRB assay. Type of assay: functional, cell-based. The following applies: 518A2, 96 h.
The test system of another assay is 8505C. Nature of the assay: Cytotoxicity against human 8505C cells after 96 hrs by SRB assay. Type of assay: functional, cell-based. The following applies: Homo sapiens, 8505C, 96 h.
The next assay concerns HCT-8. The assay is described as follows: Cytotoxicity against human HCT8 cells after 96 hrs by SRB assay. In kind it is functional, cell-based. The note with it: HCT-8, 96 h.
Another assay has as its system SW480. Nature of the assay: Cytotoxicity against human SW480 cells after 96 hrs by SRB assay. Type of assay: functional, cell-based. The note with it: SW480, 96 h.
The subject of the next assay is A-431. The assay is described as follows: Cytotoxicity against human A431 cells after 96 hrs by SRB assay. In kind it is functional, cell-based. The note with it: A-431, 96 h.
Another assay deals with MCF7. Nature of the assay: Cytotoxicity against human MCF7 cells after 96 hrs by SRB assay. Type of assay: functional, cell-based. The note with it: Homo sapiens, MCF7, 96 h.
Assay [5] in a line: Cytotoxicity against human A253 cells after 96 hrs by SRB assay. Type of assay: functional, cell-based. The note with it: Homo sapiens, A253, 96 h.
In a further assay the test system is FaDu. The assay is described as follows: Cytotoxicity against human FADU cells after 96 hrs by SRB assay. In kind it is functional, cell-based.
Another assay deals with DLD-1. Nature of the assay: Cytotoxicity against human DLD1 cells after 96 hrs by SRB assay. Type of assay: functional, cell-based. The following applies: Homo sapiens, DLD-1, 96 h.
A short description of assay [6]: Cytotoxicity against mouse NIH/3T3 cells after 96 hrs by SRB assay. Type of assay: cell-based. The following applies: NIH3T3, 96 h.
The subject of another assay is HT-29. Nature of the assay: Cytotoxicity against human HT-29 cells after 96 hrs by SRB assay. Type of assay: functional, cell-based. The note with it: HT-29, 96 h.
The subject of another assay is A2780 (Homo sapiens). Nature of the assay: Induction of apoptosis in human A2780 cells assessed as DNA ladder formation at IC90 concentration after 24 hrs by agarose gel electrophoresis.

For the molecule `COC(=O)[C@@]1(C)CC[C@]2(C)CC[C@]3(C)C(=CC(=O)[C@@H]4[C@@]5(C)CC[C@H](OC(=O)CN)C(C)(C)[C@@H]5CC[C@]43C)[C@@H]2C1`, the outcome in the assay on A549 [1] was Active.
What is called IC50 is the midpoint of a concentration-inhibition curve. A low value points to inhibition by little substance. Take `COC(=O)[C@@]1(C)CC[C@]2(C)CC[C@]3(C)C(=CC(=O)[C@@H]4[C@@]5(C)CC[C@H](O)C(C)(C)[C@@H]5CC[C@]43C)[C@@H]2C1`: the half-maximal inhibitory concentration (IC50) with A549 [2] was determined as 23.5 µM; in the assay with HCT-116 it was 22.1 µM; in the assay with SW-1736 it was 34.9 µM; in the assay on A2780, 25.5 µM; in assay [3], 20.5 µM; in assay [4], 27.5 µM. Also, the half-maximal inhibitory concentration (IC50) was found to be 26.1 µM with 8505C; 24.4 µM with HCT-8; 16.1 µM in the assay on SW480; 25.3 µM in the assay on A-431; 22.1 µM with MCF7; 19.4 µM in [5]. Besides, the 50% inhibitory concentration (IC50) was 23.4 µM in the assay with FaDu, 26.1 µM with DLD-1, 22.8 µM in assay [6] and 27.5 µM with HT-29.
Consider `CC1(C)[C@@H](O)CC[C@]2(C)[C@H]3C(=O)C=C4[C@@H]5C[C@@](C)(C(=O)OCc6ccccc6)CC[C@]5(C)CC[C@@]4(C)[C@]3(C)CC[C@@H]12`, for which the IC50 in the assay on A549 [2] came out at 6.15 µM; in the assay with HCT-116, 20.6 µM; in the assay on SW-1736 it was 2.74 µM; in the assay on A2780 it was 20.3 µM; in assay [3], 11.5 µM; in assay [4], 18.2 µM. Besides, the concentration for half-maximal inhibition (IC50) in the assay on 8505C came out at 8.1 µM; with HCT-8, 25.2 µM; in the assay on SW480, 6.17 µM; with A-431, 23.6 µM; with MCF7 it was 13.5 µM; in [5], 10.7 µM. For the same molecule, the IC50 is 5.48 µM in the assay with FaDu, 22.7 µM in the assay on DLD-1, 21 µM in assay [6] and 11.5 µM in the assay on HT-29.
`CC(C)OC(=O)[C@@]1(C)CC[C@]2(C)CC[C@]3(C)C(=CC(=O)[C@@H]4[C@@]5(C)CC[C@H](OC(=O)[C@@H](C)N)C(C)(C)[C@@H]5CC[C@]43C)[C@@H]2C1`: the half-inhibitory concentration (IC50) in the assay with A549 [2] was found to be 3.17 µM; in the assay with HCT-116 it was 4.82 µM; in the assay on SW-1736, 3.46 µM; in the assay on A2780, 1.7 µM; in assay [3] it was 4.73 µM; in assay [4], 5.48 µM. Moreover, the half-maximal inhibitory concentration (IC50) with 8505C was determined as 3.51 µM; with HCT-8, 3.32 µM; in the assay on SW480, 3.47 µM; in the assay on A-431, 3.11 µM; with MCF7 it was 3.52 µM; in assay [5], 3.5 µM. Besides, the IC50 in the assay on FaDu was 5.48 µM; with DLD-1 it was 5.67 µM; in the assay on HT-29, 3.47 µM. The outcome in the assay on A549 [1] was Active.
For `CCOC(=O)[C@@]1(C)CC[C@]2(C)CC[C@]3(C)C(=CC(=O)[C@@H]4[C@@]5(C)CC[C@H](O)C(C)(C)[C@@H]5CC[C@]43C)[C@@H]2C1`, the IC50 was 22.7 µM in the assay on A549 [2]; 21.6 µM in the assay with HCT-116; 13.4 µM in the assay on SW-1736; 27 µM in the assay on A2780; 27.7 µM in assay [3]; 25.2 µM in [4]. For the same molecule, the IC50 with 8505C came to 24.6 µM; with HCT-8, 43.4 µM; in the assay with SW480, 19.1 µM; in the assay with A-431 it was 23.4 µM; with MCF7, 18.6 µM; in assay [5], 25 µM. The IC50 in the assay on FaDu was 23.8 µM; with DLD-1, 28.1 µM; in assay [6], 23.7 µM; with HT-29, 22.1 µM.
On to `COC(=O)[C@@]1(C)CC[C@]2(C)CC[C@]3(C)C(=CC(=O)[C@@H]4[C@@]5(C)CC[C@H](OC(=O)[C@H](C)N)C(C)(C)[C@@H]5CC[C@]43C)[C@@H]2C1`, for which the result in the assay on A549 [1] was Active.
With `CCOC(=O)[C@@]1(C)CC[C@]2(C)CC[C@]3(C)C(=CC(=O)[C@@H]4[C@@]5(C)CC[C@H](OC(=O)[C@H](C)N)C(C)(C)[C@@H]5CC[C@]43C)[C@@H]2C1`, the IC50 stood at 3.43 µM with A549 [2]; 2.82 µM in the assay with HCT-116; 2.92 µM with SW-1736; 2.59 µM in the assay with A2780; 2.74 µM in assay [3]; 2.72 µM in [4]. The IC50 with 8505C amounted to 3.87 µM; with HCT-8, 2.21 µM; with SW480, 2.79 µM; in the assay on A-431, 2.27 µM; with MCF7 it was 3.55 µM; in assay [5] it was 2.33 µM. Also, the results for the IC50 in the assay with FaDu, in the assay with DLD-1 and in the assay with HT-29 were 4.25 µM, 3.72 µM and 2.5 µM, respectively.
Regarding `COC(=O)[C@@]1(C)CC[C@]2(C)CC[C@]3(C)C(=CC(=O)[C@@H]4[C@@]5(C)CC[C@H](OC(=O)CCN)C(C)(C)[C@@H]5CC[C@]43C)[C@@H]2C1`, the result in the assay with A2780 (Homo sapiens) and in the assay with A549 [1] was Active.
As for `CC(C)OC(=O)[C@@]1(C)CC[C@]2(C)CC[C@]3(C)C(=CC(=O)[C@@H]4[C@@]5(C)CC[C@H](O)C(C)(C)[C@@H]5CC[C@]43C)[C@@H]2C1`, the IC50 in the assay on A549 [2] is 14.4 µM; in the assay on HCT-116, 26.4 µM; in the assay on SW-1736, 12.8 µM; with A2780 it was 24.9 µM; in assay [3], 15.9 µM; in [4], 18.2 µM. Besides, the half-maximal inhibitory concentration (IC50) worked out at 14.2 µM in the assay with 8505C; 24.1 µM with HCT-8; 15.3 µM with SW480; 32 µM in the assay with A-431; 16 µM in the assay on MCF7; 15.8 µM in [5]. Further, the concentration for half-maximal inhibition (IC50) in the assay on FaDu was 14.4 µM; in the assay on DLD-1 it was 27.6 µM; in assay [6], 32.4 µM; with HT-29, 16 µM.
In the case of `CC(C)OC(=O)[C@@]1(C)CC[C@]2(C)CC[C@]3(C)C(=CC(=O)[C@@H]4[C@@]5(C)CC[C@H](OC(=O)[C@H](C)N)C(C)(C)[C@@H]5CC[C@]43C)[C@@H]2C1`, the 50% inhibitory concentration (IC50) in the assay with A549 [2] turned out to be 3.43 µM; in the assay on HCT-116, 5.03 µM; in the assay with SW-1736 it was 3.54 µM; with A2780 it was 2.08 µM; in [3], 3.53 µM; in assay [4] it was 5.09 µM. The IC50 was found to be 3.49 µM with 8505C; 5.13 µM in the assay on HCT-8; 3.5 µM in the assay on SW480; 3.49 µM in the assay on A-431; 3.52 µM in the assay on MCF7; 3.51 µM in [5]. The half-inhibitory concentration (IC50) with FaDu was 5.39 µM; in the assay on DLD-1, 5.54 µM; in the assay with HT-29 it was 4.6 µM.
On to `CC1(C)[C@@H](O)CC[C@]2(C)[C@H]3C(=O)C=C4[C@@H]5C[C@@](C)(C(=O)O)CC[C@]5(C)CC[C@@]4(C)[C@]3(C)CC[C@@H]12` [ENOXOLONE], for which the 50% inhibitory concentration (IC50) in the assay with A549 [2] was determined as 82.8 µM; in the assay on HCT-116, 78.8 µM; in the assay on SW-1736, 76.9 µM; in the assay with A2780 it was 74.6 µM; in [3], 81.4 µM; in assay [4] it was 83.9 µM. The concentration for half-maximal inhibition (IC50) in the assay on 8505C came out at 86.5 µM; in the assay with HCT-8, 78.9 µM; with SW480, 86.8 µM; in the assay with A-431 it was 79.6 µM; in the assay with MCF7 it was 84.7 µM; in [5], 80.8 µM. Also, the 50% inhibitory concentration (IC50) came to 84.5 µM in the assay on FaDu, 81.2 µM with DLD-1, 18.5 µM in assay [6] and 80.1 µM in the assay with HT-29. Moreover, in the assay with A549 [1], the outcome was Active.
